Results pooled from the literature.
Target: 3-phosphoinositide-dependent protein kinase 1 (PDPK1, Homo sapiens, UniProt O15530)
Residues used in one study (O15530 1-556): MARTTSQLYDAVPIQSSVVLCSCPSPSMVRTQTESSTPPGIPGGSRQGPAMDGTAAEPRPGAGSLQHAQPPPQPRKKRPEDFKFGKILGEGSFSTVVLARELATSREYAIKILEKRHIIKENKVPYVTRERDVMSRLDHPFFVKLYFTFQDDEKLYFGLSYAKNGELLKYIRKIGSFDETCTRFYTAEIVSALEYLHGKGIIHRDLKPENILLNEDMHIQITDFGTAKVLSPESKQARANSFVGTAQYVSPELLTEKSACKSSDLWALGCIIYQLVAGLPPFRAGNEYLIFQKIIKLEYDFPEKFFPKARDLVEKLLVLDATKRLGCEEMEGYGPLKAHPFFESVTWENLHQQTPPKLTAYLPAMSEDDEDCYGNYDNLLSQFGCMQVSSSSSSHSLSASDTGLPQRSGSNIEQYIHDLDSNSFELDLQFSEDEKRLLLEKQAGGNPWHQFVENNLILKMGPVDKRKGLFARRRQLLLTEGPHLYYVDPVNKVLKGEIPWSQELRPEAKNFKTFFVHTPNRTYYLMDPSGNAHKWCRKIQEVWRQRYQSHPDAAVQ

Structure (SMILES)	read-out	action	method	concentration	inhibition [%]
COc1cccc2c(NCc3ccccc3)nc(-n3c(N)nc4ccccc43)nc12	target engagement in cells	inhibitor	chemoproteomics	20 mM	-5.3
CN(C)C1CCN(CC#Cc2nn(C3CCCC3)c3nc(NCc4ccccc4)ncc23)C1 (centres unmarked)	enzyme activity	inhibitor	FRET	10 µM	3
CC/C(=N\NC(=O)NCc1cccc(O)c1)c1ccc(O)c(C)c1O	enzyme activity	inhibitor		0.1 µM	-1.2
Nc1ncc2cc(-c3c(Cl)cccc3-c3cccnc3)c(N3C[C@@H]4[C@@H](N)[C@@H]4C3)nc2n1	enzyme activity	inhibitor	FRET	25 µM	0
CCCS(=O)(=O)Nc1ccc(F)c(C(=O)c2c[nH]c3ncc(-c4ccc(Cl)cc4)cc23)c1F	enzyme activity	inhibitor		1 µM	< 10
CSc1nc(C)c(-c2ccnc(Nc3ccc(N4CCOCC4)cc3)c2)[nH]1	enzyme activity	inhibitor		10 µM	41.3
Cc1ccc(Nc2nccc(N(C)c3ccc4c(C)n(C)nc4c3)n2)cc1S(N)(=O)=O	enzyme activity	inhibitor		0.3 µM	5
CCN(CC)CCNC(=O)c1c(C)[nH]c(/C=C2\C(=O)Nc3ccc(F)cc32)c1C	binding		competition with immobilised ligand	10 µM	71
O=C(CSc1nc2nccnc2c(=O)n1CCc1ccccc1)Nc1nccs1	enzyme activity	inhibitor		10 µM	11
COc1cc2ncnc(Nc3ccc(Oc4ccccc4)c(C)c3C)c2cc1OC	enzyme activity	inhibitor		1 µM	-2
CNC(=O)c1cc(Oc2ccc(NC(=O)Nc3ccc(Cl)c(C(F)(F)F)c3)cc2)ccn1	enzyme activity	inhibitor		0.3 µM	-2
